Experimental data as given in ChEMBL document CHEMBL3244414, “Structure-activity relationships among the O-acyl derivatives of leucomycin. Correlation of minimal inhibitory concentrations with binding to Escherichia coli ribosomes” (J Med Chem, 1977).
≈ marks a conversion by molar mass, not a printed value.

Key:
Staphylococcus aureus = assay: Antimicrobial activity against Staphylococcus aureus ATCC 6538P by agar dilution method; assay type: functional; settings: Staphylococcus aureus, ATCC 6538P; read-out: MIC
In short: (§1)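 Read-out is the minimal inhibitory concentration, found by agar dilution against the named strain.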

Bacillus spizizenii = assay: Antimicrobial activity against Bacillus subtilis ATCC 6633 by agar dilution method; assay type: functional; settings: Bacillus spizizenii, ATCC 6633; read-out: MIC; in short: as §1
Klebsiella pneumoniae = assay: Antimicrobial activity against Klebsiella pneumoniae ATCC 10031 by agar dilution method; assay type: functional; settings: Klebsiella pneumoniae, ATCC 10031; read-out: MIC; in short: as §1
[1] = target: Bacterial 70S ribosome (Bacteria) (UniProt P0A7V0+P60723+P0AG67+P0A7R5+P0A7R9+P0A7S3+P0A7S9+P0AG59+P0ADZ4+P0A7T3+P0AG63+P0A7T7+P0A7U3+P0A7U7+P68679+P0A7V3+P0A7V8+P0A7W1+P02358+P02359+P0A7W7+P0A7X3+P0A7J3+P0A7J7+P0AA10+P0ADY3+P02413+P0ADY7+P0AG44+P0C018+P0A7K6+P0A7L0+P0A7L3+P0AG48+P61175+P0ADZ0+P60624+P68919+P0A7L8+P0A7M2+P0A7M6+P60422+P0AG51+P0A7N1+P0A7M9+P0A7N4+P0A7N9+P0A7P5+P0A7Q1+Q2EEQ2+P0A7Q6+P60438+P62399+P0AG55+P0A7K2); assay: (§2) Displacement of [14C]erythromycin from Escherichia coli ribosomes after 30 mins by scintillation spectrometer analysis
In short: (§3)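 NH4Cl-washed E. coli ribosomes with [14C]erythromycin A and varied competitor concentrations in 0.01 M Tris-HCl pH 7.2, 0.1 M KCl, 0.004 M MgCl2, 0.01 M NH4Cl. Incubated 30 min at 24 °C, stopped by dilution in cold Tris/KCl/MgCl2 buffer, membrane-filtered, washed three times, dried, scintillation counted. Reports the concentration giving 50% inhibition of binding.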

Bacterial 70S ribosome = assay: as §2; in short: as §3

CO[C@@H]1[C@@H](O[C@@H]2O[C@H](C)[C@@H](O[C@H]3C[C@@](C)(O)[C@@H](OC(=O)CC(C)C)[C@H](C)O3)[C@H](N(C)C)[C@H]2OC(C)=O)[C@@H](CC=O)C[C@@H](C)[C@@H](OC(C)=O)/C=C/C=C/C[C@@H](C)OC(=O)C[C@H]1OC(C)=O
MIC (Staphylococcus aureus): 1.6 µg/mL (≈ 1.75 µM)
MIC (Bacillus spizizenii): 1.6 µg/mL (≈ 1.75 µM)
MIC (Klebsiella pneumoniae): 100 µg/mL (≈ 110 µM)
pK50 [1]: 4.7
IC50 (Bacterial 70S ribosome): 21.4 µM

CO[C@@H]1[C@@H](O[C@@H]2O[C@H](C)[C@@H](O[C@H]3C[C@@](C)(O)[C@@H](OC(=O)CC(C)C)[C@H](C)O3)[C@H](N(C)C)[C@H]2OC(=O)CCC(=O)O)[C@@H](CC=O)C[C@@H](C)[C@@H](O)/C=C/C=C/C[C@@H](C)OC(=O)C[C@H]1OC(C)=O
MIC (Staphylococcus aureus): 1.6 µg/mL (≈ 1.72 µM)
MIC (Bacillus spizizenii): 1.6 µg/mL (≈ 1.72 µM)
MIC (Klebsiella pneumoniae): 25 µg/mL (≈ 26.9 µM)
pK50 [1]: 5.5
IC50 (Bacterial 70S ribosome): 3.5 µM

CCCC(=O)O[C@H]1/C=C/C=C/C[C@@H](C)OC(=O)C[C@@H](OC(C)=O)[C@H](OC)[C@@H](O[C@@H]2O[C@H](C)[C@@H](O[C@H]3C[C@@](C)(O)[C@@H](OC(=O)CC(C)C)[C@H](C)O3)[C@H](N(C)C)[C@H]2O)[C@@H](CC=O)C[C@H]1C
MIC (Staphylococcus aureus): 3.1 µg/mL (≈ 3.45 µM)
MIC (Bacillus spizizenii): 1.6 µg/mL (≈ 1.78 µM)
MIC (Klebsiella pneumoniae): 100 µg/mL (≈ 111 µM)
pK50 [1]: 5.7
IC50 (Bacterial 70S ribosome): 1.9 µM

CCC(=O)O[C@H]1/C=C/C=C/C[C@@H](C)OC(=O)C[C@@H](O)[C@H](OC)[C@@H](O[C@@H]2O[C@H](C)[C@@H](O[C@H]3C[C@@](C)(O)[C@@H](OC(=O)C(C)CC)[C@H](C)O3)[C@H](N(C)C)[C@H]2O)[C@@H](CC=O)C[C@H]1C (stereo not given in full)
MIC (Staphylococcus aureus): 1.6 µg/mL (≈ 1.9 µM)
MIC (Bacillus spizizenii): 0.8 µg/mL (≈ 0.95 µM)
MIC (Klebsiella pneumoniae): 50 µg/mL (≈ 59.4 µM)
pK50 [1]: 5.8
IC50 (Bacterial 70S ribosome): 1.7 µM

CO[C@@H]1[C@@H](O[C@@H]2O[C@H](C)[C@@H](O[C@H]3C[C@@](C)(O)[C@@H](OC(=O)CC(C)C)[C@H](C)O3)[C@H](N(C)C)[C@H]2O)[C@@H](CC=O)C[C@@H](C)[C@@H](O)/C=C/C=C/C[C@@H](C)OC(=O)C[C@H]1OC(C)=O [JOSAMYCIN]
MIC (Staphylococcus aureus): 1.6 µg/mL (≈ 1.93 µM)
MIC (Bacillus spizizenii): 0.4 µg/mL (≈ 0.483 µM)
MIC (Klebsiella pneumoniae): 25 µg/mL (≈ 30.2 µM)
pK50 [1]: 5.9
IC50 (Bacterial 70S ribosome): 1.2 µM

CCCC(=O)O[C@H]1[C@H](C)O[C@@H](O[C@H]2[C@H](N(C)C)[C@@H](OC(=O)CC)[C@H](O[C@H]3[C@@H](CC=O)C[C@@H](C)[C@@H](O)/C=C/C=C/C[C@@H](C)OC(=O)C[C@@H](OC(C)=O)[C@@H]3OC)O[C@@H]2C)C[C@@]1(C)O
MIC (Staphylococcus aureus): 1.6 µg/mL (≈ 1.84 µM)
MIC (Bacillus spizizenii): 0.8 µg/mL (≈ 0.919 µM)
MIC (Klebsiella pneumoniae): 25 µg/mL (≈ 28.7 µM)
pK50 [1]: 4.8
IC50 (Bacterial 70S ribosome): 17.8 µM

CCCC(=O)O[C@H]1[C@H](C)O[C@@H](O[C@H]2[C@H](N(C)C)[C@@H](OC(=O)CCC(=O)O)[C@H](O[C@H]3[C@@H](CC=O)C[C@@H](C)[C@@H](OC(=O)CCC(=O)O)/C=C/C=C/C[C@@H](C)OC(=O)C[C@@H](O)[C@@H]3OC)O[C@@H]2C)C[C@@]1(C)O
MIC (Staphylococcus aureus): 6.3 µg/mL (≈ 6.48 µM)
MIC (Bacillus spizizenii): 3.1 µg/mL (≈ 3.19 µM)
MIC (Klebsiella pneumoniae): 50 µg/mL (≈ 51.4 µM)
pK50 [1]: 5.6
IC50 (Bacterial 70S ribosome): 2.8 µM

CO[C@@H]1[C@@H](O[C@@H]2O[C@H](C)[C@@H](O[C@H]3C[C@@](C)(O)[C@@H](OC(=O)CC(C)C)[C@H](C)O3)[C@H](N(C)C)[C@H]2O)[C@@H](CC=O)C[C@@H](C)[C@@H](OC(=O)C(Cl)Cl)/C=C/C=C/C[C@@H](C)OC(=O)C[C@H]1OC(C)=O
MIC (Staphylococcus aureus): 1.6 µg/mL (≈ 1.7 µM)
MIC (Bacillus spizizenii): 0.8 µg/mL (≈ 0.852 µM)
MIC (Klebsiella pneumoniae): 50 µg/mL (≈ 53.3 µM)
pK50 [1]: 5.9
IC50 (Bacterial 70S ribosome): 1.4 µM

CCCC(=O)O[C@H]1[C@H](C)O[C@@H](O[C@H]2[C@H](N(C)C)[C@@H](OC(=O)CCC(=O)O)[C@H](O[C@H]3[C@@H](CC=O)C[C@@H](C)[C@@H](OC(C)=O)/C=C/C=C/C[C@@H](C)OC(=O)C[C@@H](O)[C@@H]3OC)O[C@@H]2C)C[C@@]1(C)O
MIC (Staphylococcus aureus): 1.6 µg/mL (≈ 1.75 µM)
MIC (Bacillus spizizenii): 1.6 µg/mL (≈ 1.75 µM)
MIC (Klebsiella pneumoniae): 25 µg/mL (≈ 27.4 µM)
pK50 [1]: 5.5
IC50 (Bacterial 70S ribosome): 3.3 µM
